{"source": "paper PMC8451688", "about": "(Journal of Enzyme Inhibition and Medicinal Chemistry, 2021)", "key": {"[1]": {"tested_on": "NRK-52E cells", "format": "cell-based", "settings": "Table 3; normal rat kidney cell line; MTT"}, "[2]": {"tested_on": "PC-3 cells", "format": "cell-based, human", "settings": "Table 3; MTT; mean of triplicate"}, "[3]": {"tested_on": "A549 cells", "assay": "cells", "format": "cell-based, human", "settings": "mean of triplicate; for IC50 (%inhibition ± SD) A549: Table 3"}, "[4]": {"tested_on": "HepG2 cells", "format": "cell-based, human", "settings": "Table 3; MTT; mean of triplicate"}, "[5]": {"tested_on": "A549 cells", "assay": "Cell cycle analysis by PI flow cytometry", "format": "cell-based, human", "settings": "24 h", "method_in_brief": "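A549 cells were treated for 24 h with test compound at 0, 4 or 8 µM, with 0.1% DMSO as control. Cells were collected and washed twice in cold PBS, then fixed in cold 70% ethanol overnight at 4 °C. They were treated with 1 mg/mL RNase A for 30 min at 37 °C, stained with PI for 30 min at 4 °C in the dark, and analysed by flow cytometry.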"}, "[6]": {"settings": "Homo sapiens, A549, read-out: IC50 A549, MTT"}}, "note": "Like-named read-outs stand apart in the source and are kept apart here."}
{"compound": "O=C(CN1C(=O)/C(=C/c2ccccc2)SC1=S)Nc1ccccc1", "note": "[I1, (Z)-2–(5-benzylidene-4-oxo-2-thioxothiazolidin-3-yl)-N-phenylacetamide]", "values": [{"measurement": "IC50 (%inhibition ± SD) NRK-52E", "setting": "[1]", "value": "13.1 ± 3.58", "unit": "%"}, {"measurement": "IC50 (%inhibition ± SD) PC-3", "setting": "[2]", "value": "21.7 ± 2.89", "unit": "%"}, {"measurement": "IC50", "setting": "[3]; [6]", "value": "11.3 ± 1.5", "unit": "µM"}, {"measurement": "IC50 (%inhibition ± SD) A549", "setting": "[3]; MTT", "value": "11.3 ± 1.50", "unit": "%"}, {"measurement": "IC50 (%inhibition ± SD) HepG2", "setting": "[4]", "value": "24.7 ± 8.91", "unit": "%"}]}
{"compound": "O=C(CN1C(=O)/C(=C/c2ccccc2F)SC1=S)Nc1ccccc1", "note": "[I2, (Z)-2–(5-(2-fluorobenzylidene)-4-oxo-2-thioxothiazolidin-3-yl)-N-phenylacetamide]", "values": [{"measurement": "IC50", "setting": "[3]; read-out: IC50 A549, MTT", "value": "22.7 ± 5.45", "unit": "µM"}]}
{"compound": "O=C(CN1C(=O)/C(=C/c2ccccc2O)SC1=S)Nc1ccccc1", "note": "[I4, (Z)-2–(5-(2-hydroxybenzylidene)-4-oxo-2-thioxothiazolidin-3-yl)-N-phenylacetamide]", "values": [{"measurement": "IC50", "setting": "[3]; [6]", "value": "15.8 ± 3.03", "unit": "µM"}]}
{"compound": "COc1ccccc1/C=C1\\SC(=S)N(CC(=O)Nc2ccccc2)C1=O", "note": "[I5, (Z)-2–(5-(2-methoxybenzylidene)-4-oxo-2-thioxothiazolidin-3-yl)-N-phenylacetamide]", "values": [{"measurement": "IC50 (%inhibition ± SD) NRK-52E", "setting": "[1]", "value": "17.4 ± 4.57", "unit": "%"}, {"measurement": "IC50", "setting": "[3]; [6]", "value": "13.4 ± 5.03", "unit": "µM"}, {"measurement": "IC50 (%inhibition ± SD) A549", "setting": "[3]; MTT", "value": "13.4 ± 5.03", "unit": "%"}, {"measurement": "IC50 (%inhibition ± SD) HepG2", "setting": "[4]", "value": "36.4 ± 8.00", "unit": "%"}]}
{"compound": "O=C(CN1C(=O)/C(=C/c2cccc([N+](=O)[O-])c2)SC1=S)Nc1ccccc1", "note": "[I6, (Z)-2–(5-(3-nitrobenzylidene)-4-oxo-2-thioxothiazolidin-3-yl)-N-phenylacetamide]", "values": [{"measurement": "IC50", "setting": "[3]; [6]", "value": "22.9 ± 2.07", "unit": "µM"}]}
{"compound": "O=C(CN1C(=O)/C(=C/c2cccc(F)c2)SC1=S)Nc1ccccc1", "note": "[I7, (Z)-2–(5-(3-fluorobenzylidene)-4-oxo-2-thioxothiazolidin-3-yl)-N-phenylacetamide]", "values": [{"measurement": "IC50", "setting": "[3]; [6]", "value": "29.6 ± 3.72", "unit": "µM"}]}
{"compound": "O=C(CN1C(=O)/C(=C/c2cccc(Cl)c2)SC1=S)Nc1ccccc1", "note": "[I8, (Z)-2–(5-(3-chlorobenzylidene)-4-oxo-2-thioxothiazolidin-3-yl)-N-phenylacetamide]", "values": [{"measurement": "IC50", "setting": "[3]; [6]", "value": "31 ± 2.21", "unit": "µM"}]}
{"compound": "O=C(CN1C(=O)/C(=C/c2cccc(O)c2)SC1=S)Nc1ccccc1", "note": "[I10, (Z)-2–(5-(3-hydroxybenzylidene)-4-oxo-2-thioxothiazolidin-3-yl)-N-phenylacetamide]", "values": [{"measurement": "IC50", "setting": "[3]; [6]", "value": "42.8 ± 6.5", "unit": "µM"}]}
{"compound": "O=C(CN1C(=O)/C(=C/c2ccc([N+](=O)[O-])cc2)SC1=S)Nc1ccccc1", "note": "[I12, (Z)-2–(5-(4-nitrobenzylidene)-4-oxo-2-thioxothiazolidin-3-yl)-N-phenylacetamide]", "values": [{"measurement": "IC50", "setting": "[3]; [6]", "value": "23.6 ± 3", "unit": "µM"}]}
{"compound": "O=C(CN1C(=O)/C(=C/c2ccc(C(F)(F)F)cc2)SC1=S)Nc1ccccc1", "note": "[I13, (Z)-2-(4-oxo-2-thioxo-5-(4-(trifluoromethyl)benzylidene)thiazolidin-3-yl)-N-phenylacetamide]", "values": [{"measurement": "IC50", "setting": "[3]; [6]", "value": "20.1 ± 3.13", "unit": "µM"}]}
{"compound": "O=C(CN1C(=O)/C(=C/c2ccc(F)cc2)SC1=S)Nc1ccccc1", "note": "[I14, (Z)-2–(5-(4-fluorobenzylidene)-4-oxo-2-thioxothiazolidin-3-yl)-N-phenylacetamide]", "values": [{"measurement": "IC50", "setting": "[3]; [6]", "value": "18.8 ± 3.31", "unit": "µM"}]}
{"compound": "O=C(CN1C(=O)/C(=C/c2ccc(Cl)cc2)SC1=S)Nc1ccccc1", "note": "[I15, (Z)-2–(5-(4-chlorobenzylidene)-4-oxo-2-thioxothiazolidin-3-yl)-N-phenylacetamide]", "values": [{"measurement": "IC50 (%inhibition ± SD) NRK-52E", "setting": "[1]", "value": "15.1 ± 2.45", "unit": "%"}, {"measurement": "IC50 (%inhibition ± SD) PC-3", "setting": "[2]", "value": "17.6 ± 2.51", "unit": "%"}, {"measurement": "IC50 (%inhibition ± SD) HepG2", "setting": "[4]", "value": "20.6 ± 5.19", "unit": "%"}]}
{"compound": "O=C(CN1C(=O)/C(=C/c2ccc(O)cc2)SC1=S)Nc1ccccc1", "note": "[I16, (Z)-2-(5-(4-hydroxybenzylidene)-4-oxo-2-thioxothiazolidin-3-yl)-N-phenylacetamide]", "values": [{"measurement": "IC50", "setting": "[3]; [6]", "value": "16.8 ± 3.66", "unit": "µM"}]}
{"compound": "CC(C)c1ccc(/C=C2\\SC(=S)N(CC(=O)Nc3ccccc3)C2=O)cc1", "note": "[I17, (Z)-2-(5-(4-isopropylbenzylidene)-4-oxo-2-thioxothiazolidin-3-yl)-N-phenylacetamide]", "values": [{"measurement": "IC50", "setting": "[3]; [6]", "value": "20.7 ± 3.33", "unit": "µM"}]}
{"compound": "CCOc1ccc(/C=C2\\SC(=S)N(CC(=O)Nc3ccccc3)C2=O)cc1", "note": "[I19, (Z)-2-(5-(4-ethoxybenzylidene)-4-oxo-2-thioxothiazolidin-3-yl)-N-phenylacetamide]", "values": [{"measurement": "IC50 (%inhibition ± SD) NRK-52E", "setting": "[1]", "value": "11.0 ± 3.10", "unit": "%"}, {"measurement": "IC50 (%inhibition ± SD) PC-3", "setting": "[2]", "value": "18.1 ± 3.68", "unit": "%"}, {"measurement": "IC50 (%inhibition ± SD) HepG2", "setting": "[4]", "value": "18.8 ± 5.40", "unit": "%"}]}
{"compound": "O=C(CN1C(=O)/C(=C/c2ccc(Cl)cc2Cl)SC1=S)Nc1ccccc1", "note": "[I21, (Z)-2-(5-(2,4-dichlorobenzylidene)-4-oxo-2-thioxothiazolidin-3-yl)-N-phenylacetamide]", "values": [{"measurement": "IC50", "setting": "[3]; [6]", "value": "36.9 ± 1.36", "unit": "µM"}]}
{"compound": "O=C(CN1C(=O)/C(=C/C2CC2)SC1=S)Nc1ccccc1", "note": "[I23, (Z)-2-(5-(cyclopropylmethylene)-4-oxo-2-thioxothiazolidin-3-yl)-N-phenylacetamide]", "values": [{"measurement": "IC50", "setting": "[3]; [6]", "value": "15.7 ± 0.98", "unit": "µM"}]}
{"compound": "O=C(CN1C(=O)/C(=C/c2ccco2)SC1=S)Nc1ccccc1", "note": "[I24, (Z)-2-(5-(furan-2-ylmethylene)-4-oxo-2-thioxothiazolidin-3-yl)-N-phenylacetamide]", "values": [{"measurement": "IC50 (%inhibition ± SD) NRK-52E", "setting": "[1]", "value": "20.1 ± 2.12", "unit": "%"}, {"measurement": "IC50 (%inhibition ± SD) PC-3", "setting": "[2]", "value": "25.1 ± 3.39", "unit": "%"}]}
{"compound": "O=C(CN1C(=O)/C(=C/c2cccs2)SC1=S)Nc1ccccc1", "note": "[I25, (Z)-2–(4-oxo-5-(thiophen-2-ylmethylene)-2-thioxothiazolidin-3-yl)-N-phenylacetamide]", "values": [{"measurement": "IC50", "setting": "[3]; [6]", "value": "16 ± 3.46", "unit": "µM"}]}
{"compound": "O=C(CN1C(=O)/C(=C/c2ccc[nH]2)SC1=S)Nc1ccccc1", "note": "[I26, (Z)-2-(5-((1H-pyrrol-2-yl)methylene)-4-oxo-2-thioxothiazolidin-3-yl)-N-phenylacetamide]", "values": [{"measurement": "IC50", "setting": "[3]; [6]", "value": "20 ± 4.25", "unit": "µM"}]}
{"compound": "O=C(CN1C(=O)/C(=C/c2ccccn2)SC1=S)Nc1ccccc1", "note": "[I28, (Z)-2-(4-oxo-5-(pyridin-2-ylmethylene)-2-thioxothiazolidin-3-yl)-N-phenylacetamide]", "values": [{"measurement": "IC50", "setting": "[3]; [6]", "value": "17.3 ± 3.9", "unit": "µM"}]}
{"compound": "O=C(CN1C(=O)/C(=C/c2ccncc2)SC1=S)Nc1ccccc1", "note": "[I29, (Z)-2-(4-oxo-5-(pyridin-4-ylmethylene)-2-thioxothiazolidin-3-yl)-N-phenylacetamide]", "values": [{"measurement": "IC50", "setting": "[3]; [6]", "value": "26.4 ± 8", "unit": "µM"}]}
{"compound": "COc1cccc(NC(=O)CN2C(=O)/C(=C/c3ccccc3)SC2=S)c1", "note": "[I30, (Z)-2-(5-benzylidene-4-oxo-2-thioxothiazolidin-3-yl)-N-(3-methoxyphenyl)acetamide]", "values": [{"measurement": "IC50", "setting": "[3]; [6]", "value": "22.1 ± 3.41", "unit": "µM"}]}
{"compound": "COc1cccc(NC(=O)CN2C(=O)/C(=C/C3CC3)SC2=S)c1", "note": "[I32, (Z)-2–(5-(cyclopropylmethylene)-4-oxo-2-thioxothiazolidin-3-yl)-N-(3-methoxyphenyl)acetamide]", "values": [{"measurement": "IC50", "setting": "[3]; [6]", "value": "39.1 ± 5.62", "unit": "µM"}]}
{"compound": "COc1cccc(NC(=O)CN2C(=O)/C(=C/c3ccco3)SC2=S)c1", "note": "[I33, (Z)-2–(5-(furan-2-ylmethylene)-4-oxo-2-thioxothiazolidin-3-yl)-N-(3-methoxyphenyl)acetamide]", "values": [{"measurement": "IC50", "setting": "[3]; [6]", "value": "46.5 ± 7.31", "unit": "µM"}]}
{"compound": "COc1cccc(NC(=O)CN2C(=O)/C(=C/c3cccs3)SC2=S)c1", "note": "[I34, (Z)-N-(3-methoxyphenyl)-2–(4-oxo-5-(thiophen-2-ylmethylene)-2-thioxothiazolidin-3-yl)acetamide]", "values": [{"measurement": "IC50", "setting": "[3]; [6]", "value": "17.8 ± 3.75", "unit": "µM"}]}
{"compound": "(Z)-2-(5-(2-hydroxy-3-methoxybenzylidene)-4-oxo-2-thioxothiazolidin-3-yl)-N-phenylacetamide [I22]", "values": [{"measurement": "IC50", "setting": "[3]; read-out: IC50 A549, MTT", "value": "84.9 ± 9", "unit": "µM"}]}
{"compound": "(Z)-2-(5-(4-(dimethylamino)benzylidene)-4-oxo-2-thioxothiazolidin-3-yl)-N-phenylacetamide [I20]", "values": [{"measurement": "IC50 (%inhibition ± SD) NRK-52E", "setting": "[1]", "value": "14.7 ± 1.58", "unit": "%"}, {"measurement": "IC50 (%inhibition ± SD) PC-3", "setting": "[2]", "value": "19.9 ± 5.56", "unit": "%"}, {"measurement": "percentage of cells in G2/M", "setting": "[5]; A549, 4 µM", "value": 10.92, "unit": "%"}, {"measurement": "percentage of cells in G2/M", "setting": "[5]; A549, 8 µM", "value": 15.45, "unit": "%"}, {"measurement": "IC50 (%inhibition ± SD) A549", "setting": "[3]; MTT", "value": "7.00 ± 1.06", "unit": "%"}, {"measurement": "IC50", "setting": "[3]; read-out: IC50 A549, MTT", "value": "7 ± 1.06", "unit": "µM"}, {"measurement": "IC50 (%inhibition ± SD) HepG2", "setting": "[4]", "value": "20.3 ± 2.93", "unit": "%"}]}
{"compound": "(Z)-2-(5-(cyclohex-2-en-1-ylmethylene)-4-oxo-2-thioxothiazolidin-3-yl)-N-phenylacetamide [I27]", "values": [{"measurement": "IC50", "setting": "[3]; read-out: IC50 A549, MTT", "value": "51.3 ± 9.09", "unit": "µM"}]}
